Measured values published in ChEMBL document CHEMBL4049421, “Design, Synthesis, and Pharmacological Characterization of N-(4-(2 (6,7-Dimethoxy-3,4-dihydroisoquinolin-2(1H)yl)ethyl)phenyl)quinazolin-4-amine Derivatives: Novel Inhibitors Reversing P-Glycoprotein-Mediated Multidrug Resistance” (J Med Chem, 2017).
Activity calls are given as the source filed them. The calls are words filed in the database; no cut-off is given here.

Key:
[1] = Plasma clearance in Sprague-Dawley rat at 5 mg/kg, iv measured after 24 hrs by LC-MS/MS analysis; assay type: ADME, organism-based
Outline: (§1)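 Male Sprague-Dawley rats, n = 3 per group, given drug in Tween-80/ethanol/saline (5:10:85, v/v) at 10 mg/kg p.o. or 5 mg/kg i.v. Retro-orbital blood was taken at 5 min to 24 h, and plasma separated at 900g. Samples were spiked with internal standard, methanol-precipitated and quantified by LC-MS/MS. F = (AUCpo/AUCiv)×(dose iv/dose po)×100%.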

Homo sapiens [2] = organism: Homo sapiens; assay: Inhibition of P-gp in human K562/A02 cells assessed as accumulation of doxorubicin at 0.1 uM to 5.0 uM after 150 mins by fluorescence spectrophotometric analysis; assay type: cell-based
Outline: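 K562/A02 cells (4×10^5) were incubated 150 min at 37 °C with 20.0 μM DOX plus modulator at various concentrations, with 0.1% DMSO as negative control. Cells were washed with cold PBS and lysed in HCl/Triton X-100/isopropanol. DOX fluorescence was read at ex 460 / em 587 nm. Mean ± SD, n = 3.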

Homo sapiens [3] = organism: Homo sapiens; assay: Inhibition of P-gp in human K562/A02 cells assessed as potentiation of doxorubicin-induced cytotoxicity at 1 uM preincubated for 24 hrs followed by compound washout for 24 hrs and subsequent doxorubicin addition measured after 48 hrs by MTT assay; assay type: cell-based
Outline: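 K562/A02 cells (1×10^4 cells per well) were preincubated 24 h with modulator (1.0 μM or 5.0 μM) or PBS. Cells were washed 0 or 3 times with medium and held for 0, 6, 12 or 24 h. A DOX concentration series was then added for 48 h, and viability was read by MTT. Triplicate determinations.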

[4] = Inhibition of CYP3A4 in rat liver microsomes assessed as decrease in 6beta-OH testosterone levels at 40 uM using testosterone as substrate by HPLC analysis; assay type: ADME
Outline: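 Rat liver microsomes, prepared by differential centrifugation, were incubated with testosterone in the absence or presence of compound at 2.5, 5.0, 10.0, 20.0 and 40.0 μM. The 6β-OH testosterone product was quantified by C18 reverse-phase gradient HPLC at 254 nm. Ketoconazole served as positive control. n = 3.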

[5] = Cmax in Sprague-Dawley rat at 10 mg/kg, po measured after 24 hrs by LC-MS/MS analysis; assay type: ADME, organism-based; design: dose 10 mg/kg, route oral; details: in vivo; outline: as §1
[6] = Elimination half life in Sprague-Dawley rat plasma at 10 mg/kg, po by LC-MS/MS analysis; assay type: ADME, organism-based; details: read-out: beta t1/2 (converted); outline: as §1
[7] = Selectivity index, ratio of IC50 for HUVEC to EC50 for inhibition of P-gp in human K562/A02 cells assessed as potentiation of doxorubicin-induced cytotoxicity
Outline: (§2)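 Reversal EC50 is the modulator concentration that halves the DOX IC50 in K562/A02 cells, from % DOX IC50 plotted against log modulator concentration. The index divides the MTT IC50 in K562, K562/A02 or HUVEC cells by this EC50.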

Homo sapiens [8] = organism: Homo sapiens; assay: Inhibition of P-gp in human K562/A02 cells assessed as potentiation of daunorubicin-induced cytotoxicity at 1.0 uM after 48 hrs by MTT assay; assay type: cell-based
Outline: (§3)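 K562/A02 cells were exposed for 48 h to DNR, PTX, VLB or CTX at 0, 0.313–20 μM, with or without modulator at 1.0 μM. Viability was measured by MTT at 490 nm, mean ± SD of three independent tests.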

[9] = Cmax in Sprague-Dawley rat at 5 mg/kg, iv measured after 24 hrs by LC-MS/MS analysis; assay type: ADME, organism-based; design: dose 5 mg/kg, route intravenous; details: in vivo; outline: as §1
Homo sapiens [10] = organism: Homo sapiens; assay: Inhibition of ATPase activity in human P-gp membrane fraction at 0.5 uM in presence of ATP after 1 hr by luciferase […]; assay type: cell membranes
Outline: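 Human P-gp membrane fraction (~25 μg) was incubated with compound at 0.5, 5.0 or 50.0 μM in 0.5% DMSO, with a 100 μM sodium vanadate reference. Reaction was started with 5.0 mM MgATP, 1 h at 37 °C. Remaining ATP was read by luciferase luminescence after 20 min at room temperature, relative to vanadate. n = 3.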

Homo sapiens [11] = organism: Homo sapiens; assay: Inhibition of P-gp in human K562/A02 cells assessed as potentiation of paclitaxel-induced cytotoxicity at 1.0 uM after 48 hrs by MTT assay; assay type: cell-based; outline: as §3
Rattus norvegicus [12] = assay: AUC(0 to 24 hrs) in Sprague-Dawley rat plasma at 10 mg/kg, po measured after 24 hrs by LC-MS/MS analysis; assay type: ADME, organism-based; design: dose 10 mg/kg, time < 24 hr, route oral; details: in vivo; outline: as §1
Rattus norvegicus [13] = assay: AUC(0 to 24 hrs) in Sprague-Dawley rat plasma at 5 mg/kg, iv measured after 24 hrs by LC-MS/MS analysis; assay type: ADME, organism-based; design: dose 5 mg/kg, time < 24 hr, route intravenous; details: in vivo; outline: as §1
Homo sapiens [14] = organism: Homo sapiens; assay: Inhibition of P-gp in human K562/A02 cells assessed as potentiation of doxorubicin-induced cytotoxicity by measuring fold reduction in doxorubicin IC50 at 1.0 uM after 48 hrs by MTT assay relative to doxorubicin alone; assay type: cell-based
Outline: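 K562/A02 cells (1×10^4 cells per well) were exposed to a DOX concentration series, alone or with modulator at 1.0 μM, for 48 h. Viability was read by MTT at 490 nm. Reversal fold = DOX IC50 without inhibitor / DOX IC50 with inhibitor, mean ± SD of three tests.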

Rattus norvegicus [15] = assay: Effect on half life of doxorubicin in Sprague-Dawley rat at 5 mg/kg, iv co-administered with doxorubicin measured after 8 hrs by LC-MS/MS analysis; assay type: ADME, organism-based; details: in vivo
Outline: (§4)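 Male SD rats received DOX 10 mg/kg i.v. alone or with modulator 5 mg/kg i.v. Orbital blood was taken at 5 min to 8 h. Plasma DOX was measured by LC-MS/MS with DNR (0.5 μg/mL) as internal standard. Mean ± SD, n = 3.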

HUVEC = assay: Cytotoxicity against HUVEC assessed as reduction in cell viability after 48 hrs by MTT assay; assay type: cell-based; details: Homo sapiens
Outline: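 MTT assay on HUVEC, K562 or K562/A02 cells seeded at 1×10^4 cells per well, using serial compound concentrations. Formazan was dissolved in DMSO and read at 490 nm. IC50 was obtained from log dose–response curves, mean ± SD of three independent tests.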

[16] = Selective index, ratio of IC50 for human K562 cells to EC50 for inhibition of P-gp in human K562/A02 cells assessed as potentiation of doxorubicin-induced cytotoxicity; outline: as §2
[17] = Cytotoxicity against human K562 cells assessed as cell viability at 1.0 uM after 48 hrs by MTT assay (reference value: >99%); assay type: cell-based; details: read-out: Activity
Rattus norvegicus [18] = assay: Effect on plasma concentration of doxorubicin in Sprague-Dawley rat at 5 mg/kg, iv co-administered with doxorubicin measured after 8 hrs by LC-MS/MS analysis; assay type: ADME, organism-based; details: in vivo; outline: as §4
Rattus norvegicus [19] = assay: AUC(0 to infinity) in Sprague-Dawley rat plasma at 10 mg/kg, po measured after 24 hrs by LC-MS/MS analysis; assay type: ADME, organism-based; design: dose 10 mg/kg, route oral, time infinity; details: in vivo; outline: as §1
[20] = Plasma clearance in Sprague-Dawley rat at 10 mg/kg, po measured after 24 hrs by LC-MS/MS analysis; assay type: ADME, organism-based; outline: as §1
Rattus norvegicus [21] = assay: Effect on MRT of doxorubicin in Sprague-Dawley rat at 5 mg/kg, iv co-administered with doxorubicin measured after 8 hrs by LC-MS/MS analysis; assay type: ADME, organism-based; details: in vivo; outline: as §4

clearance [1]: 47.8 mL/min/kg | inhibition (INH) [4]: Not Active | Cmax [5]: 761 ng/mL | half-life [6]: 372 min | Cmax [9]: 570 ng/mL | inhibition (Homo sapiens [10]): Active | AUC (Rattus norvegicus [12]): 3130 ng·h/mL | AUC (Rattus norvegicus [13]): 1660 ng·h/mL | AUC (Rattus norvegicus [19]): 3340 ng·h/mL | CL/F [20]: 49.9 mL/min/kg
Compound: COc1cc2c(cc1OC)CN(CCc1ccc(Nc3nc(-c4ccncc4)nc4ccccc34)cc1)CC2
inhibition (Homo sapiens [2]): Active | inhibition (Homo sapiens [3]): Active | Ratio IC50/EC50 [7]: 1270 | inhibition (Homo sapiens [8]): Active | inhibition (Homo sapiens [11]): Active | fold change (FC) (Homo sapiens [14]): 30.9 | Activity (Rattus norvegicus [15]): Non-Toxic | IC50 (HUVEC): 73.6 µM | Ratio IC50/EC50 [16]: 75.6 | viability at 48 h, 1 µM [17]: 96.5% | Activity (Rattus norvegicus [18]): Non-Toxic | Activity (Rattus norvegicus [21]): Non-Toxic
